Assay results: ChEMBL document CHEMBL5715959, “Inhibition of histone methyltransferase EZH2 in Schistosoma mansoni in vitro by GSK343 reduces egg laying and decreases the expression of genes implicated in DNA replication and noncoding RNA metabolism” (2018)
Active and inactive are the calls of the source. The rule behind the calls is not given here.

Tests used:
[1] = test system: Schistosoma mansoni; assay: Antischistosomal activity against Schistosoma mansoni assessed as down-regulated DNAse II protein mRNA level in schistosomula at 20 uM incubated for 48 hrs by RT-qPCR analysis; type: functional, organism-based
How it was run: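 Schistosomula (supplemented M169) or adult worms (supplemented RPMI) were treated 48 h with 20 μM GSK343 or 0.1% DMSO at 37°C, 5% CO2. qPCR normalizer genes were chosen from RNA-seq data as those with TPM >1 and a treated/control ratio of 0.9–1.1 that were not differentially expressed. Relative expression was calculated by comparative Ct; significance by t-test.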

[2] = test system: Schistosoma mansoni; assay: Antischistosomal activity against adult Schistosoma mansoni assessed as reduction in pairing of couples at 20 uM incubated for 48 hrs by inverted microscope analysis relative to control; type: functional; set-up: scale not given: the % may be the effect or the level left
How it was run: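 Paired adult worms were cultured in RPMI/10% FBS with antibiotics at 37°C, 5% CO2, with GSK343 or 0.1% DMSO. They were viewed by inverted microscope at 3, 6, 12, 24 and 48 h. Motility was scored on a 0–3 scale (3 full movement, 1.5 partial or immobile but alive, 0 dead); death meant no movement over more than 2 min. Pairing was recorded. Three experiments, each with 10 pairs; mean ± SD.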

[3] = test system: Schistosoma mansoni; assay: Antischistosomal activity against Schistosoma mansoni assessed as length of schistosomula at 20 uM incubated for 24 to 48 hrs by scanning electron microscopy analysis (reference value: […]); type: functional; settings: time 24-48 hrs
How it was run: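 Newly transformed schistosomula were held 16 h in M169 with 2% FBS, serotonin, hypoxanthine, hydrocortisone, triiodothyronine and antibiotics at 37°C, 5% CO2, at 2,000 per well. They were then exposed to 20 μM GSK343 or 0.1% DMSO for 24 and 48 h. Fixation was modified Karnovsky (pH 7.4) with 1% osmium post-fix, then ethanol dehydration, critical-point drying, gold coating and SEM. Lengths came from three experiments, each with 20 schistosomula.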

[4] = test system: Schistosoma mansoni; assay: Cytotoxicity against juvenile Schistosoma mansoni assessed as decrease in viability at 10 to 20 uM incubated for 48 hrs by CellTiter-Glo Luminescent assay relative to control; type: functional; settings: dose 10-20 µM
How it was run: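 Perfused juvenile worms cultured in supplemented RPMI (10% FBS, 37°C, 5% CO2), exposed 24 or 48 h to compound or 0.1% DMSO. Total parasite ATP read by luminescence, given as % of vehicle; three replicate experiments of 10 juveniles each, mean ± SD.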

[5] = test system: Schistosoma mansoni; assay: Antischistosomal activity against adult female Schistosoma mansoni assessed as reduction in area dimension of egg at 20 uM incubated for 24 to 48 hrs by scanning electron microscopy analysis relative to control; type: functional; set-up: scale not given: the % may be the effect or the level left; settings: time 24-48 hrs
How it was run: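 Eggs released by couples kept 24 or 48 h with 20 μM GSK343 or 0.1% DMSO in supplemented RPMI were fixed in modified Karnovsky with osmium post-fix. They were dehydrated, critical-point dried, gold-coated and imaged by SEM; total egg area dimension was measured.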

With `CCCc1cc(C)[nH]c(=O)c1CNC(=O)c1cc(-c2ccnc(N3CCN(C)CC3)c2)cc2c1cnn2C(C)C` the Activity [1] was “Active”, the Activity [2] was ~50% and the Activity [3] was 74 µm. For the same molecule, the Activity [4] was 20% and the Activity [5] was 30%.
